Reference: ChEMBL document CHEMBL4270546, “A novel Anti-Cancer Stem Cells compound optimized from the natural symplostatin 4 scaffold inhibits Wnt/β-catenin signaling pathway” (Eur J Med Chem, 2018)
Activity calls are given as the source filed them. The rule behind the calls is not given here.

Key:
MCF7 = assay: Antiproliferative activity against human MCF7 cells after 48 hrs by MTT assay; format: functional, cell-based; details: MCF7, 48 h
MDA-MB-231 = assay: Antiproliferative activity against human MDA-MB-231 cells after 48 hrs by MTT assay; format: functional, cell-based; details: MDA-MB-231, 48 h
4T1 = assay: Antiproliferative activity against mouse 4T1 cells after 48 hrs by MTT assay; format: functional, cell-based; details: 4T1, 48 h
A-375 [1] = assay: Antiproliferative activity against human A375 cells after 48 hrs by MTT assay; format: functional, cell-based; details: A-375, 48 h
A-375 [2] = assay: Inhibition of colony formation in human A375 cells at 0.125 to 0.25 uM after 7 days by crystal violet staining based assay; format: functional, cell-based
How it was run: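 Clonogenic long-term growth assay: A375 or B16F10 cells grown under continuous compound exposure for 7 days, then colonies quantified; mean ± sd, n = 3, two-way ANOVA.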

A-375 [3] = assay: Induction of apoptosis in human A375 cells assessed as live cells at 1 uM after 48 hrs by Annexin V-FITC/propidium iodide staining based flow cytometry (reference value: 93.6%); format: functional
A-375 [4] = assay: Induction of apoptosis in human A375 cells assessed as late apoptotic cells at 1 uM after 48 hrs by Annexin V-FITC/propidium iodide staining based flow cytometry (reference value: 2.7%); format: functional
A-375 [5] = assay: Induction of apoptosis in human A375 cells assessed as live cells at 2 uM after 48 hrs by Annexin V-FITC/propidium iodide staining based flow cytometry (reference value: 93.6%); format: functional
A-375 [6] = assay: Induction of apoptosis in human A375 cells assessed as necrotic cells at 2 uM after 48 hrs by Annexin V-FITC/propidium iodide staining based flow cytometry (reference value: 2.39%); format: functional
B16-F10 [7] = assay: Induction of apoptosis in mouse B16F10 cells assessed as live cells at 1 uM after 48 hrs by Annexin V-FITC/propidium iodide staining based flow cytometry (reference value: 97.6%); format: functional
B16-F10 [8] = assay: Induction of apoptosis in mouse B16F10 cells assessed as late apoptotic cells at 1 uM after 48 hrs by Annexin V-FITC/propidium iodide staining based flow cytometry (reference value: 0.303%); format: functional
B16-F10 [9] = assay: Induction of apoptosis in mouse B16F10 cells assessed as necrotic cells at 1 uM after 48 hrs by Annexin V-FITC/propidium iodide staining based flow cytometry (reference value: 1.86%); format: functional
B16-F10 [10] = assay: Induction of apoptosis in mouse B16F10 cells assessed as late apoptotic cells at 2 uM after 48 hrs by Annexin V-FITC/propidium iodide staining based flow cytometry (reference value: 0.303%); format: functional
A-375 [11] = assay: Induction of apoptosis in human A375 cells after 48 hrs by Annexin V-FITC/propidium iodide staining based flow cytometry; format: functional, cell-based
A-375 [12] = assay: Induction of apoptosis in human A375 cells assessed as upregulation of cleaved PARP expression at 0.5 to 4 uM after 48 hrs by Western blot analysis; format: functional, cell-based
How it was run: (§1)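 Cells treated with compound at different concentrations (0.5-4 μM) for 48 h. Lysates probed by Western blot for cleaved PARP, active caspase-3, Bax and p53.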

A-375 [13] = assay: Induction of apoptosis in human A375 cells assessed as upregulation of activated caspase-3 protein expression at 0.5 to 4 uM after 48 hrs by Western blot analysis; format: functional, cell-based; how it was run: as §1
B16-F10 [14] = assay: Induction of apoptosis in mouse B16F10 cells assessed as upregulation of cleaved PARP expression at 0.5 to 4 uM after 48 hrs by Western blot analysis; format: functional, cell-based; how it was run: as §1
B16-F10 [15] = assay: Induction of apoptosis in mouse B16F10 cells assessed as upregulation of activated caspase-3 protein expression at 0.5 to 4 uM after 48 hrs by Western blot analysis; format: functional, cell-based; how it was run: as §1
A-375 [16] = assay: Antimigratory activity against human A375 cells at 0.25 uM after 24 to 48 hrs by wound healing assay; format: functional, cell-based
How it was run: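 Wound-healing scratch assay on cells treated with or without compound (0.25 μM). Images recorded at 0, 24 and 48 h, and migration distance quantified. Mean ± sd, n = 3, two-way ANOVA.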

A-375 [17] = assay: Antimigratory activity against human A375 cells at 0.25 uM after 24 hrs by transwell migration assay; format: functional, cell-based
How it was run: (§2)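 Cells seeded in the upper chamber of a transwell and incubated with compound (0.25 μM) for 24 h. Cells migrated to the lower chamber were imaged and counted against an untreated control. Mean ± sd, n = 3, two-way ANOVA.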

B16-F10 [18] = assay: Antimigratory activity against mouse B16F10 cells at 0.25 uM after 24 hrs by transwell migration assay; format: functional, cell-based; how it was run: as §2
A-375 [19] = assay: Anti-invasive activity against human A375 cells at 0.25 uM after 24 hrs by matrigel invasion assay; format: functional, cell-based
How it was run: (§3)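 Cells seeded in the upper chamber of a transwell with a Matrigel-precoated filter, incubated with compound (0.25 μM) for 24 h. Invaded cells imaged and counted against an untreated control. Mean ± sd, n = 3, two-way ANOVA.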

B16-F10 [20] = assay: Anti-invasive activity against mouse B16F10 cells at 0.25 uM after 24 hrs by matrigel invasion assay; format: functional, cell-based; how it was run: as §3
A-375 [21] = assay: Inhibition of ALDH+ subpopulation of human A375 cells assessed as ALDH+ cells at 0.5 after 48 hrs by flow cytometry (reference value: 25.7%); format: functional; design: scale not given: the % may be the effect or the level left
B16-F10 [22] = assay: Inhibition of ALDH+ subpopulation of mouse B16F10 cells assessed as ALDH+ cells at 0.5 after 48 hrs by flow cytometry (reference value: 26.7%); format: functional; design: scale not given: the % may be the effect or the level left
A-375 [23] = assay: Inhibition of CD133+ sub-population of human A375 cells assessed as CD133+ cells at 0.25 after 48 hrs by flow cytometry (reference value: 4.54%); format: functional; design: scale not given: the % may be the effect or the level left
B16-F10 [24] = assay: Inhibition of CD133+ sub-population of mouse B16F10 cells assessed as CD133+ cells at 0.25 after 48 hrs by flow cytometry (reference value: 7.23%); format: functional; design: scale not given: the % may be the effect or the level left
B16-F10 [25] = assay: Inhibition of CD133+ sub-population of mouse B16F10 cells assessed as CD133+ cells at 0.5 after 48 hrs by flow cytometry (reference value: 7.23%); format: functional; design: scale not given: the % may be the effect or the level left
Homo sapiens = species: Homo sapiens; assay: Inhibition of Wnt/beta-catenin signaling pathway in human A375 cells assessed as reduction in STAT3 phosphorylation after 48 hrs by Western blot analysis; format: cell-based
How it was run: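 A375 cells exposed to compound at several concentrations for 48 h; lysates immunoblotted for STAT3, p-STAT3, β-catenin and c-Myc.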

Mus musculus = assay: Toxicity in C57BL/6J mouse implanted with mouse B16F10 cells assessed as change in body weight at 15 mg/kg/day, ip measured daily for 24 days; format: organism-based; details: in vivo, 576 h
How it was run: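 C57BL/6J mice carrying subcutaneous B16F10 cell grafts; vehicle and treated groups (n = 5) followed for body weight, with tumours dissected and weighed on day 24; mean ± sd, two-way ANOVA.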

A-375 [26] = assay: Induction of apoptosis in human A375 cells assessed as upregulation of Bax expression after 48 hrs by Western blot analysis
A-375 [27] = assay: Induction of apoptosis in human A375 cells assessed as upregulation of p53 expression after 48 hrs by Western blot analysis
B16-F10 [28] = assay: Induction of apoptosis in mouse B16F10 cells assessed as upregulation of Bax expression after 48 hrs by Western blot analysis

IC50 (MCF7): 2.54 µM
IC50 (MDA-MB-231): 0.922 µM
IC50 (4T1): 0.946 µM
IC50 (A-375 [1]): 0.801 µM
SMILES: CC[C@H](C)[C@H](NC(=O)OCc1ccccc1)C(=O)N[C@@H](CC(C)C)C(=O)N[C@@H](CC(C)C)C(=O)N[C@@H](C)/C=C/C(=O)N1C(=O)C=C(OC)[C@@H]1C(C)C
inhibition (A-375 [2]): Active
Activity (A-375 [3]): 97.9%
Activity (A-375 [4]): 4.48%
Activity (A-375 [5]): 79.3%
Activity (A-375 [6]): 2.87%
Activity (B16-F10 [7]): 85%
Activity (B16-F10 [8]): 4.05%
Activity (B16-F10 [9]): 1.37%
Activity (B16-F10 [10]): 32.9%
Activity (A-375 [11]): Dose-dependent effect
Activity (A-375 [12]): Active
Activity (A-375 [13]): Active
Activity (B16-F10 [14]): Active
Activity (B16-F10 [15]): Active
Activity (A-375 [16]): Active
Activity (A-375 [17]): Active
Activity (B16-F10 [18]): Active
Activity (A-375 [19]): Active
Activity (B16-F10 [20]): Active
Activity (A-375 [21]): 8.81%
Activity (B16-F10 [22]): 11.8%
Activity (A-375 [23]): 1.25%
Activity (B16-F10 [24]): 2.31%
Activity (B16-F10 [25]): 1.7%
inhibition (Homo sapiens): Dose-dependent effect
Activity (Mus musculus): Non-Toxic
Bax upregulation (A-375 [26]): Dose-dependent effect
p53 upregulation (A-375 [27]): Dose-dependent effect
Bax upregulation (B16-F10 [28]): Dose-dependent effect
